Source: PubChem BioAssay (The Scripps Research Institute Molecular Screening Center)
This is a sample that favours compounds with a hit; in the whole collection about 1.8% have one here.
HTRA1 inhibitor: HTRA1 serine protease inhibitors, primary screen, biochemical, fluorescence polarization, HTS. Q92743. recombinant HTRA1, FP-rhodamine activity-based probe. inhibition, % at 5.96 µM. 340,000 compounds, 0.5% hits. AID 504803, 2011; in the data active = inhibition above about 36%
Target sequence (Q92743 whole entry, looked up): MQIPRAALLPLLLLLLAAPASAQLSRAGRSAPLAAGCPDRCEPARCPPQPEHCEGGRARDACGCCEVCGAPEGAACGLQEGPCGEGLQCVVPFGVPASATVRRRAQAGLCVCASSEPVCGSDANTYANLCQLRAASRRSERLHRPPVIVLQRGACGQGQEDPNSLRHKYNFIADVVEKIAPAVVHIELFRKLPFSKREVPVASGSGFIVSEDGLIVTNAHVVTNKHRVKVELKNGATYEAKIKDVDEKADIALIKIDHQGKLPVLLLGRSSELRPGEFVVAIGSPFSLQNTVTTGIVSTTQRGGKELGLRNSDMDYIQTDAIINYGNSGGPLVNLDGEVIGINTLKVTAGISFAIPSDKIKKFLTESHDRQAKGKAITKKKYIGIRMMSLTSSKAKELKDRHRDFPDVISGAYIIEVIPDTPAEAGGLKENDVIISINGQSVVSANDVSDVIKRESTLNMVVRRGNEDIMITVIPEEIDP
SIAE primary: human SIAE inhibitors, primary screen, biochemical, fluorescence polarization, FP-Rh probe, 1536-well HTS. SIAE FP-Rh probe binding. inhibition, % at 9.66 µM. 370,000 compounds, 0.69% hits. AID 1053197, 2014;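 active = inhibition above a cutoff: mean of compounds within the control limits plus 3 SD of those, cut at about 17% in these data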
TCR CD3 inh: inhibitors of human TCR-CD3 interaction, primary screen, biochemical, fluorescence, TAMRA-labeled TCR probe; 360,000 compounds, 0.37% hits; inhibition, % at 9.4 µM;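 also: recombinant mutant TCR 2C K166C tagged with TAMRA read by polarization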
mABHD4 FP: ABHD4 inhibitors, primary screen, biochemical, fluorescence polarization, mouse | (Lyso)-N-acylphosphatidylethanolamine lipase (Mus musculus), Q8VD66 | purified mABHD4, FP-Rh probe fluorescence polarization | inhibition, % at 8.92 µM | 370,000 compounds, 0.54% hits;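 active = inhibition exceeding the mean over every tested compound plus 3 SD, cut at about 30% in these data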
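assay system = mABHD4 protein | compound dosing = single nominal dose of 8.92 µM, 0.89% DMSO final | read-out basis = percent inhibition of probe binding, normalized to plate controls | schedule = Enzyme–compound pre-incubation 45 min, then probe 60 min, both 25 °C | detection = fluorescence polarization, excitation 525 nm, emission 598 nm, BODIPY TMR filters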
Tn7 DDE FP: inhibitors of Tn7 peptide binding to fibrin DD(E), primary screen, biochemical, fluorescence polarization, human fibrin, Tn7 probe. inhibition, % at 8.3 µM. AID 720508, 2013. Fibrinogen beta chain (Homo sapiens), P02675. FP displacement of FITC-Tn7 peptide from fibrin DD(E); 0% = median of compound wells per plate. 370,000 compounds, 0.13% hits;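 active = inhibition above the mean of compounds falling within the control limits plus 3 SD of them, cut at about 14% in these data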
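Assay system: Fibrin-DD(E) protein isolated from polymerized human fibrin clots; read-out basis: percent inhibition; medium: Tris/NaCl/CaCl2 buffer, pH 7.8; signal: FP measurement; incubation: 10 min plus 3 h, room temperature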
Tn6 DDE FP: inhibitors of Tn6 peptide binding to fibrin DD(E), primary screen, biochemical, fluorescence polarization, human fibrin, Tn6 probe. Fibrinogen beta chain (Homo sapiens), P02675. Fibrin DD(E) TRITC-Tn6 fluorescence polarization displacement. inhibition, % at 8.3 µM. 370,000 compounds, 0.21% hits. AID 720509, 2013;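 active = inhibition above a per-campaign cutoff: mean of compounds within control limits plus 3 SD, cut at about 15% in these data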
HTRA1 conf: HTRA1 protease inhibitors, retest, confirmation, biochemical, fluorescence polarization; shares compounds with HTRA1 inhibitor; recombinant HTRA1, FP-rhodamine activity-based probe; inhibition, % at 5.96 µM; 1,600 compounds, 66% hits; AID 540248, 2011;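 active = mean inhibition over three repeats above a set limit taken from the earlier primary screen, cut at about 37% in these data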;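 also: inhibitors block probe binding so polarization drops and inhibition rises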
BSA TAMRA ctr: compounds interfering with TAMRA-BSA probe, counter-screen for TCR-CD3 interaction inhibitor project, biochemical, fluorescence, TAMRA-labeled BSA. shares compounds with TCR CD3 inh. TAMRA-labeled BSA probe fluorescence counterscreen. inhibition, % at 9.4 µM. 1,200 compounds, 10% hits; in the data active = inhibition above about 23%
TCR-CD3 conf: TCR-CD3 interaction inhibitors, retest, confirmation, biochemical, fluorescence, TAMRA-labeled TCR probe; shares compounds with TCR CD3 inh; TAMRA-labeled TCR probe fluorescence binding assay; inhibition, % at 9.4 µM; 1,200 compounds, 48% hits
Of the large screens only hits and unclear results are named; the others gave an inactive call (follow-up assays come after a bar, where shown). Rule as the data show it, unless noted: active = inhibition above about 19%; inactive = the rest.

C/C(CC(=O)Nc1ccccn1)=N\NC(=O)c1ccccc1O	HTRA1 inhibitor 56, TCR CD3 inh 45 | HTRA1 conf inactive | BSA TAMRA ctr 23 | TCR-CD3 conf 37
O=S(=O)(c1ccc(F)cc1)N1CCN(Cc2cc3c(cc2Br)OCCO3)CC1	none
COc1cccc(NC=C2C(=O)OC3(CCCCC3)OC2=O)c1	none
O=C(NC(=S)NNC(=O)c1ccccc1O)c1ccco1	HTRA1 inhibitor 39, TCR CD3 inh 25 | HTRA1 conf 67 | BSA TAMRA ctr inactive | TCR-CD3 conf inactive
CN(C)CC(=O)N[C@H]1C[C@@H]2O[C@@H](CO)CC[C@@H]2O[C@@H]1CCc1ccc(C2=CCCCC2)cc1	none (no result: HTRA1 inhibitor, TCR CD3 inh)
COC(=O)[C@]12C[C@H](CC(=O)NCc3cccs3)C(=O)N(Cc3ccco3)C1=C[C@H](COCc1ccccc1)O[C@@H]2C	none (no result: HTRA1 inhibitor, TCR CD3 inh)
O=C(O)C1Nc2c(O)cc(Cl)c([N+](=O)[O-])c2C2C=CCC12 (configuration not stated)	HTRA1 inhibitor 66, SIAE primary 53, TCR CD3 inh 91, mABHD4 FP 61 | HTRA1 conf 63 | BSA TAMRA ctr inactive | TCR-CD3 conf 51
Cc1cc(C(=O)N/N=C/c2ccc([N+](=O)[O-])s2)c2ccccc2n1	HTRA1 inhibitor 47 | HTRA1 conf inactive
O=C(N/N=C\c1ccc([N+](=O)[O-])s1)c1cncc(Br)c1	HTRA1 inhibitor 56 | HTRA1 conf 52
CN(C)c1ccc(N=Cc2cccn2C)cc1	HTRA1 inhibitor 42, mABHD4 FP 35 | HTRA1 conf inactive
CC(C)C[C@H](NC(=O)c1nc[nH]c1C(=O)N1CCC(C)CC1)C(=O)OC(C)(C)C	none
O=C1CC2c3cc(Br)ccc3CCN2C(=O)CN1Cc1ccccc1 (configuration not stated)	none (no result: HTRA1 inhibitor)
COc1cc(CNc2ccc(N3CCCCC3)cc2)ccc1OCC(=O)NC(C)(C)C	HTRA1 inhibitor 41 | HTRA1 conf inactive
COC(=O)c1cc2c(-c3ccccc3)cc3ccccn3c-2c1C(=O)OC	none
CCc1noc(C)c1C(=O)Oc1ccc(N(C)S(=O)(=O)c2ccccc2)cc1	HTRA1 inhibitor 36 | HTRA1 conf inactive
O=C(Nc1ccccc1)OCCN1CCCC12CCC(c1ccccc1)CC2 (configuration not stated)	none (no result: HTRA1 inhibitor, TCR CD3 inh)
O=C(CSc1nc2nn(-c3ccccc3)c(=O)c-2c2n1CCCCC2)c1ccc(O)c(O)c1	HTRA1 inhibitor 74 (no result: SIAE primary, TCR CD3 inh, mABHD4 FP, Tn7 DDE FP, Tn6 DDE FP) | HTRA1 conf 97
O=C(N/N=C/c1ccc(O)c(O)c1)N/N=C/c1ccc(O)c(O)c1	HTRA1 inhibitor 38, TCR CD3 inh 65 | HTRA1 conf inactive | BSA TAMRA ctr inactive | TCR-CD3 conf 81
CCOC(=O)CSc1nc2ccc(NC(C)=O)cc2s1	none
O=C(O)CCCn1cc(NC(=O)c2cc(F)c(F)cc2Cl)cn1	none
CC(C)C[C@H]1COc2cccc(N3CCSCC3)c2S(=O)(=O)N1C	none (no result: HTRA1 inhibitor, TCR CD3 inh)
O=C(NC(=S)Nc1ccc(N2CCOCC2)cc1)c1ccco1	none
CCCOc1cc(N)ccc1C(=O)OCCN(CC)CC	none
O=C1C=CC(=O)N1c1ccc(Nc2ccccc2)cc1	HTRA1 inhibitor 53 | HTRA1 conf inactive
Cc1cc(C)nc(Nc2ccc(N3CCCC3)cc2)n1	HTRA1 inhibitor 40 | HTRA1 conf 40
CN=c1scc(-c2ccc(F)cc2)n1/N=C/c1ccc(O)c(O)c1	HTRA1 inhibitor 64, mABHD4 FP 33 | HTRA1 conf 69
O=C(COC(=O)c1nc(Cl)ccc1Cl)Nc1ncc(Cl)cc1Cl	HTRA1 inhibitor 63 | HTRA1 conf inactive
O=C(N/N=C/c1ccc(O)cc1O)c1ccc(CN2C(=O)c3cccc4cccc2c34)cc1	HTRA1 inhibitor 38, TCR CD3 inh 27 | HTRA1 conf inactive | BSA TAMRA ctr inactive | TCR-CD3 conf 30
Oc1ccc(Cl)c2cccnc12	HTRA1 inhibitor 64, TCR CD3 inh 30 | HTRA1 conf 76 | BSA TAMRA ctr inactive | TCR-CD3 conf inactive
CN(C)c1ccc(/C=[N+](\[O-])C2SC(=S)N(C)C2(C)C)cc1 (configuration not stated)	none
C[C@H]1COc2cc(Br)ccc2S(=O)(=O)N1Cc1cn(Cc2ccc(C(F)(F)F)cc2)nn1	none (no result: HTRA1 inhibitor, TCR CD3 inh)
C=CCn1c(SCC(=O)c2ccc(O)c(O)c2)nnc1-c1cccc(OC)c1	HTRA1 inhibitor 38, TCR CD3 inh 20 | HTRA1 conf 67 | BSA TAMRA ctr inactive | TCR-CD3 conf inactive
COC(=O)C1CN(C2CCCC2)CCS(=O)(=O)N1Cc1ccc(F)cc1 (configuration not stated)	none (no result: HTRA1 inhibitor, TCR CD3 inh)
Cc1cccc(NC(=O)COc2coc(CN3CCN(c4ccccc4)CC3)cc2=O)c1C	HTRA1 inhibitor 57 | HTRA1 conf inactive
CCCCCC(=O)Nc1ccc(-c2csc(C)n2)cc1	none
CNC(=O)CSc1nc2nn(-c3ccccc3)c(=O)c-2c2n1CCCCC2	none (no result: SIAE primary, TCR CD3 inh, mABHD4 FP, Tn7 DDE FP, Tn6 DDE FP)
COc1cccc(/C=C2/SC(=S)N(CC(=O)NNC(=O)c3ccccc3O)C2=O)c1	HTRA1 inhibitor 46, TCR CD3 inh 25 | HTRA1 conf inactive | BSA TAMRA ctr inactive | TCR-CD3 conf 46
COc1ccc(C)cc1NC(=O)NNC(=O)c1cc2ccccc2cc1O	HTRA1 inhibitor 42, TCR CD3 inh 22 | HTRA1 conf inactive | BSA TAMRA ctr inactive | TCR-CD3 conf 26
CC(=O)c1ccc(NCCCN2CCC(C(O)(c3ccccc3)c3ccccc3)CC2)cc1	none (no result: HTRA1 inhibitor, TCR CD3 inh)
O=C(O)c1cccc2c1C(=O)c1ccccc1C2=O	none
CCN(CC)c1ccc(C(NC(=O)C(C)C)c2ccc3cccnc3c2O)cc1 (configuration not stated)	HTRA1 inhibitor 56 | HTRA1 conf 61
CCCCCCCCN1CN2Cc3ccc(C)cc3C2CS1(=O)=O (configuration not stated)	none (no result: HTRA1 inhibitor, TCR CD3 inh)
CC(=O)Nc1cccc(C(C)C2=CCCCC2)c1 (configuration not stated)	none (no result: HTRA1 inhibitor, TCR CD3 inh)
CC1=Nc2cccc3cccc(c23)N1	HTRA1 inhibitor 42, TCR CD3 inh 39 | HTRA1 conf inactive | BSA TAMRA ctr 45 | TCR-CD3 conf 23
COC(=O)c1ccc(Sc2ccc(C)cc2)c(N)c1	none
COc1ccccc1N(CN1CCCC1=O)C(=O)c1ccccc1F	none
